Key:
Cathepsin D [1] = biological target: T1, Cathepsin D (Bos taurus, UniProt P80209); assay: Inhibition of Bovine Cathepsin D.
T1 sequence (P80209 whole entry): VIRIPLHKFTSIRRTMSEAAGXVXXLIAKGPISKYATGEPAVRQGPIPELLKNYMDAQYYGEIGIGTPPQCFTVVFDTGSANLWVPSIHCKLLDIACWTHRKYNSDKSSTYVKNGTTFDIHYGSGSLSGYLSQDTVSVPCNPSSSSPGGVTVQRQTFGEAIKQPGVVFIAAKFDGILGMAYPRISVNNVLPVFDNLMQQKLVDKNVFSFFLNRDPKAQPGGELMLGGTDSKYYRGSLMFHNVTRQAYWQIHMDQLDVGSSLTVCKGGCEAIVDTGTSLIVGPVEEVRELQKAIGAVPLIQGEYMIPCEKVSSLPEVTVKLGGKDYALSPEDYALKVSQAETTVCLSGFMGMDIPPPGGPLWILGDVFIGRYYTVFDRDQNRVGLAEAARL
Procedure, shortened: (§1)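 Bovine cathepsin D hydrolysing twice-crystallised bovine hemoglobin at pH 3.2 and 37 °C, run in duplicate. Net absorbance at 280 nm was read in acid-precipitated supernatants and compared with uninhibited controls. IC50 came from nonlinear regression over six inhibitor concentrations.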

Monkey [2] = assay: Maximum fall in mean arterial blood pressure expressed in mmHg following a 30 mg/kg dose in monkeys.; type: functional, Cercopithecidae
Procedure, shortened: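 Conscious monkeys were dosed orally by gavage at 30 mg/kg in water/dimethylacetamide/Tween 80 (62.5:7.5:30), 2 mL/kg. Two models were used: high-renin normotensive (sodium restriction plus furosemide) or renal hypertensive (renal artery clipping). Mean arterial pressure was followed for 3 h, and the maximum fall in mmHg was recorded. N is given per compound.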

[3] = biological target: Renin (Macaca fascicularis); assay: Inhibition of monkey plasma renin
[4] = biological target: Chymotrypsinogen A (Bos taurus) (UniProt P00766); assay: % degradation to Chymotrypsinogen proteolysis at 15 mins.
Procedure, shortened: (§2)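 Bovine chymotrypsin in buffered solution at pH 6.9, following a previously established method. Test compound was incubated with the enzyme, and the percent of compound degraded was read at 15 or 30 min.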

[5] = biological target: Chymotrypsinogen A (Bos taurus) (UniProt P00766); assay: % degradation to Chymotrypsinogen proteolysis at 30 mins.; procedure, shortened: as §2
Cathepsin D [6] = biological target: T1, Cathepsin D; assay: Inhibitory concentration on Bovine Cathepsin D; procedure, shortened: as §1
Renin = biological target: T2, Renin (Homo sapiens, UniProt P00797); assay: Inhibitory concentration against human renin
T2 sequence (P00797 whole entry): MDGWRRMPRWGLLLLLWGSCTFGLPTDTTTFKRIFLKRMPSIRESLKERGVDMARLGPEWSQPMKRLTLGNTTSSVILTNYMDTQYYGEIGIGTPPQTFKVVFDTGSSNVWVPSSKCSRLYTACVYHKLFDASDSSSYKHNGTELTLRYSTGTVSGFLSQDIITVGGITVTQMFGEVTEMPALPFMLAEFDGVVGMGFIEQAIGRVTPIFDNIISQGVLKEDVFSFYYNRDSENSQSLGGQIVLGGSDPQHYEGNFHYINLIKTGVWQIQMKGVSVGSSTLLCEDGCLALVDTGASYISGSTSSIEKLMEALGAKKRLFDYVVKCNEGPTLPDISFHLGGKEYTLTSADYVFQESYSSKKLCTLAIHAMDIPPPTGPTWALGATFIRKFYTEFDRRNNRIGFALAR

Monkey [7] = assay: Maximum fall in mean arterial blood pressure expressed in mmHg following a 3 mg/kg intravenous dose in monkeys

## COC(=O)CC(NC(=O)[C@H](Cc1ccccc1)NS(=O)(=O)N1CCOCC1)C(=O)N[C@@H](CC1CCCCC1)[C@@H](O)[C@H](O)CC(C)C (stereo partly drawn)
Cathepsin D [1]
  IC50: 0.027 µM
Monkey [2]
  Blood pressure: 3 mmHg
[3]
  IC50: 0.00018 µM

## COc1ccc(C[C@H](NC(=O)CC(C)(C)N)C(=O)N[C@@H](Cc2c[nH]cn2)C(=O)N[C@@H](CC2CCCCC2)[C@@H](O)[C@@H](O)CC(C)C)cc1
Cathepsin D [1]
  IC50: > 1 µM
Monkey [2]
  Blood pressure: 8 mmHg

## COC(=O)CCC(NC(=O)[C@H](Cc1ccccc1)NS(=O)(=O)N1CCOCC1)C(=O)N[C@@H](CC1CCCCC1)[C@@H](O)[C@H](O)CC(C)C (stereo partly drawn)
Cathepsin D [1]
  IC50: 0.03 µM
Monkey [2]
  Blood pressure: 12 mmHg
[3]
  IC50: 0.0014 µM

## COC(=O)C(NC(=O)[C@H](Cc1ccccc1)NS(=O)(=O)N1CCOCC1)C(=O)N[C@@H](CC1CCCCC1)[C@@H](O)[C@H](O)CC(C)C (stereo in doubt; 4) [listing 1 of 2 here]
[4]
  Degradation: 89%
[5]
  Degradation: 100%

## CC(C)C[C@@H](O)[C@H](O)[C@H](CC1CCCCC1)NC(=O)C(NC(=O)[C@H](Cc1ccccc1)NS(=O)(=O)N1CCOCC1)C(=O)O (stereo partly drawn)
Cathepsin D [1]
  IC50: 0.31 µM
[3]
  IC50: 0.027 µM

## COC(=O)C(NC(=O)[C@H](Cc1ccccc1)NS(=O)(=O)N1CCOCC1)C(=O)N[C@@H](CC(C)C)[C@@H](O)CC(=O)NCCN1CCOCC1 (stereo partly drawn)
Cathepsin D [6]
  IC50: > 1 µM
Renin
  IC50: 0.13 µM

## CCCCCCOC(=O)C(NC(=O)[C@H](Cc1ccccc1)NS(=O)(=O)N1CCOCC1)C(=O)N[C@@H](CC1CCCCC1)[C@@H](O)[C@H](O)CC(C)C (stereo partly drawn)
Cathepsin D [1]
  IC50: 0.1 µM
[5]
  Degradation: 15%
[3]
  IC50: 0.015 µM

## CSC[C@H](NC(=O)[C@H](Cc1ccccc1)NC(=O)N1CCOCC1)C(=O)N[C@@H](CC1CCCCC1)[C@@H](O)C(=O)OC(C)C
Cathepsin D [6]
  IC50: 0.024 µM
Monkey [2]
  Blood pressure: 9 mmHg

## CCCCNC(=O)[C@@H](C[C@H](O)[C@H](CC1CCCCC1)NC(=O)[C@H](Cc1c[nH]cn1)NC(=O)[C@H](Cc1ccccc1)CS(=O)(=O)C(C)(C)C)C(C)C
Cathepsin D [6]
  IC50: 1.3 µM
Monkey [2]
  Blood pressure: 16 mmHg

## COC(=O)C(NC(=O)[C@H](Cc1ccccc1)NS(=O)(=O)N1CCOCC1)C(=O)N[C@@H](CC1CCCCC1)[C@@H](O)CC(=O)NCCN1CCOCC1 (stereo partly drawn)
Cathepsin D [6]
  IC50: > 1 µM
Monkey [7]
  Blood pressure: 16 mmHg

## COC(=O)C(NC(=O)[C@H](Cc1ccccc1)NS(=O)(=O)N1CCOCC1)C(=O)N[C@@H](CC1CCCCC1)[C@@H](O)[C@H](O)CC(C)C (stereo in doubt; 4B)
Cathepsin D [1]
  IC50: 0.077 µM
Monkey [2]; 30 mg/kg
  Blood pressure: 14 mmHg

## COC(=O)C(NC(=O)[C@H](Cc1ccccc1)NS(=O)(=O)N1CCOCC1)C(=O)N[C@@H](CC1CCCCC1)[C@@H](O)[C@H](O)CC(C)C (stereo in doubt; 4A)
Cathepsin D [1]
  IC50: 0.046 µM
Monkey [2]; 30 mg/kg
  Blood pressure: 18 mmHg

## C=CCOC(=O)C(NC(=O)[C@H](Cc1ccccc1)NS(=O)(=O)N1CCOCC1)C(=O)N[C@@H](CC1CCCCC1)[C@@H](O)[C@H](O)CC(C)C (stereo partly drawn)
Cathepsin D [1]
  IC50: > 0.1 µM
[5]
  Degradation: 65%
[3]
  IC50: 0.00095 µM

## CC(C)C[C@@H](O)[C@H](O)[C@H](CC1CCCCC1)NC(=O)C(NC(=O)[C@H](Cc1ccccc1)NS(=O)(=O)N1CCOCC1)C(=O)OC(C)C (stereo partly drawn)
Cathepsin D [1]
  IC50: 0.043 µM
[5]
  Degradation: 70%
Monkey [2]
  Blood pressure: 16 mmHg
[3]
  IC50: 0.00068 µM

## COC(=O)C(NC(=O)[C@H](Cc1ccccc1)NS(=O)(=O)N1CCOCC1)C(=O)N[C@@H](CC1CCCCC1)C(=O)C(F)(F)C(=O)NCCN1CCOCC1 (stereo partly drawn)
Cathepsin D [6]
  IC50: 0.515 µM
Monkey [2]
  Blood pressure: 16 mmHg

## COC(=O)C(NC(=O)[C@H](Cc1ccccc1)NS(=O)(=O)N1CCOCC1)C(=O)N[C@@H](CC1CCCCC1)[C@@H](O)[C@H](O)CC(C)C (stereo in doubt; 4) [listing 2 of 2 here]
Cathepsin D [1]
  IC50: 0.036 µM
Monkey [2]; 30 mg/kg
  Blood pressure: 22 mmHg

From ChEMBL document CHEMBL1125270, “Renin inhibitors containing esters at the P2-position. Oral activity in a derivative of methyl aminomalonate” (J Med Chem, 1991)
